Experimental data from ChEMBL document CHEMBL1124412, “Long acting dihydropyridine calcium antagonists. 2. 2-[2-Aminoheterocycloethoxy]methyl derivatives” (J Med Chem, 1989).
Each block holds one compound with its values, some of them ahead of it.

Columns and labels:
Rattus norvegicus = organism: Rattus norvegicus; assay: Concentration required to inhibit calcium-induced constriction of potassium-depolarized rat aorta by 50%; assay type: functional
Cavia porcellus = organism: Cavia porcellus; assay: In vitro assessment of negative inotropy in the isolated Langendorff perfused guinea pig heart; assay type: functional
Canis familiaris = assay: Percent decrease in coronary vascular resistance in dogs at 150 u/kg intravenous dose; assay type: functional, Canis lupus familiaris
Outline: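 Anaesthetized beagle dogs were implanted with catheters for blood pressure, left ventricular pressure and intravenous dosing, and given 150 µg/kg i.v. Coronary blood flow was measured by hydrogen clearance with platinum electrodes in the coronary sinus and femoral artery, and cardiac output by thermodilution. Coronary vascular resistance was derived from these measurements, and the duration-of-action half-life was followed in hours.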

Compound: CCO/C(O)=C1\C(COCCNc2nccnc2Cl)=NC(C)=C(C(=O)OC)C1c1cccc(Cl)c1Cl (stereo unspecified)
- IC50 (Rattus norvegicus): 2.51 nM
- pIC25 (Cavia porcellus): 7.4

Compound: CCO/C(O)=C1\C(COCCNC2=NC(=O)C(C)(C)N2)=NC(C)=C(C(=O)OC)C1c1cccc(Cl)c1Cl (stereo unspecified)
- IC50 (Rattus norvegicus): 20 nM
- pIC25 (Cavia porcellus): 6.2

Compound: CCO/C(O)=C1\C(COCCNc2cc(NC)ncn2)=NC(C)=C(C(=O)OC)C1c1cccc(Cl)c1Cl (stereo unspecified)
- IC50 (Rattus norvegicus): 3.16 nM
- pIC25 (Cavia porcellus): 7.2

Compound: CCO/C(O)=C1\C(COCCNc2ccnc(O)n2)=NC(C)=C(C(=O)OC)C1c1cccc(Cl)c1Cl (stereo unspecified)
- IC50 (Rattus norvegicus): 1.58 nM
- Decrease in CVR (Canis familiaris): 62%
- pIC25 (Cavia porcellus): 6.7

Compound: CCO/C(O)=C1\C(COCCNc2cc(O)ncn2)=NC(C)=C(C(=O)OC)C1c1cccc(Cl)c1Cl (stereo unspecified)
- IC50 (Rattus norvegicus): 1.26 nM
- pIC25 (Cavia porcellus): 7.2

Compound: CCOC(=O)NC(=S)NCCOCC1=C(C(=O)OCC)C(c2cccc(Cl)c2Cl)/C(=C(\O)OC)C(C)=N1 (stereo unspecified)
- IC50 (Rattus norvegicus): 31.6 nM
- pIC25 (Cavia porcellus): 6.2

Compound: CCO/C(O)=C1\C(COCCNc2nc(O)cc(-c3ccccc3)n2)=NC(C)=C(C(=O)OC)C1c1cccc(Cl)c1Cl (stereo unspecified)
- IC50 (Rattus norvegicus): 7.94 nM
- pIC25 (Cavia porcellus): 6.9

Compound: CCO/C(O)=C1\C(COCCNc2nccnc2NC)=NC(C)=C(C(=O)OC)C1c1cccc(Cl)c1Cl (stereo unspecified)
- IC50 (Rattus norvegicus): 5.01 nM
- pIC25 (Cavia porcellus): 7

Compound: CCO/C(O)=C1\C(COCC/N=C(/N)S)=NC(C)=C(C(=O)OC)C1c1cccc(Cl)c1Cl (stereo unspecified)
- IC50 (Rattus norvegicus): 1 nM
- pIC25 (Cavia porcellus): 7.2

Compound: CCO/C(O)=C1\C(COCCNc2n[s+]([O-])nc2OC)=NC(C)=C(C(=O)OC)C1c1cccc(Cl)c1Cl (stereo unspecified)
- IC50 (Rattus norvegicus): 10 nM
- pIC25 (Cavia porcellus): 7.1

Compound: COC(=O)C1=C(C)NC(C)=C(C(=O)OC)C1c1ccccc1[N+](=O)[O-] [NIFEDIPINE]
- Decrease in CVR (Canis familiaris): 77%
- pIC25 (Cavia porcellus): 7.5

The next lines start with results.

- IC50 (Rattus norvegicus): 20 nM
Compound: CCO/C(O)=C1\C(COCCNc2n[nH]c(N)n2)=NC(C)=C(C(=O)OC)C1c1ccccc1Cl (stereo unspecified)
- pIC25 (Cavia porcellus): 6.2

- IC50 (Rattus norvegicus): 100 nM
Compound: CCO/C(O)=C1\C(C)=NC(COCCNc2n[nH]c(N)n2)=C(C(=O)OC)C1c1cccc(Cl)c1Cl (stereo unspecified)
- pIC25 (Cavia porcellus): 5.5

- IC50 (Rattus norvegicus): 2.51 nM
Compound: CCO/C(O)=C1\C(COCCNc2nccc(O)n2)=NC(C)=C(C(=O)OC)C1c1cccc(Cl)c1Cl (stereo unspecified)
- Decrease in CVR (Canis familiaris): 70%
- pIC25 (Cavia porcellus): 6.7

- IC50 (Rattus norvegicus): 6.31 nM
Compound: CCO/C(O)=C1\C(COCCNc2n[nH]c(N)n2)=NC(C)=C(C(=O)OC)C1c1cccc(Cl)c1Cl (stereo unspecified)
- Decrease in CVR (Canis familiaris): 70%
- pIC25 (Cavia porcellus): 6.3

- IC50 (Rattus norvegicus): 3.98 nM
Compound: CCO/C(O)=C1\C(COCCNc2nc(N)n(C)n2)=NC(C)=C(C(=O)OC)C1c1cccc(Cl)c1Cl (stereo unspecified)
- pIC25 (Cavia porcellus): 6.8

- IC50 (Rattus norvegicus): 3.16 nM
Compound: CCO/C(O)=C1\C(COCCNc2noc(N)n2)=NC(C)=C(C(=O)OC)C1c1cccc(Cl)c1Cl (stereo unspecified)
- Decrease in CVR (Canis familiaris): 76%
- pIC25 (Cavia porcellus): 7.3

- IC50 (Rattus norvegicus): 126 nM
Compound: CCO/C(O)=C1\C(COCCNc2n[nH]c(N)n2)=NC(C)=C(C(=O)OC)C1c1cccc(Cl)c1 (stereo unspecified)

- IC50 (Rattus norvegicus): 3.98 nM
Compound: CCO/C(O)=C1\C(COCCNc2n[nH]c(N)n2)=NC(C)=C(C(=O)OC)C1c1cccc(C(F)(F)F)c1Cl (stereo unspecified)
- pIC25 (Cavia porcellus): 6.3

- IC50 (Rattus norvegicus): 20 nM
Compound: CCO/C(O)=C1\C(COCCNc2nc(O)cs2)=NC(C)=C(C(=O)OC)C1c1cccc(Cl)c1Cl (stereo unspecified)
- pIC25 (Cavia porcellus): 6.1

- IC50 (Rattus norvegicus): 10 nM
Compound: CCO/C(O)=C1\C(COCCNc2n[nH]c(O)n2)=NC(C)=C(C(=O)OC)C1c1cccc(Cl)c1Cl (stereo unspecified)
- pIC25 (Cavia porcellus): 6.4

- IC50 (Rattus norvegicus): 316 nM
Compound: CCO/C(O)=C1\C(COCCNc2n[nH]c(N)n2)=NC(C)=C(C(=O)OC)C1c1cccnc1Cl (stereo unspecified)
- pIC25 (Cavia porcellus): 6

- IC50 (Rattus norvegicus): 12.6 nM
Compound: CCO/C(O)=C1\C(COCCNc2cc(Cl)ncn2)=NC(C)=C(C(=O)OC)C1c1cccc(Cl)c1Cl (stereo unspecified)
- pIC25 (Cavia porcellus): 7.7

- IC50 (Rattus norvegicus): 15.8 nM
Compound: CCO/C(O)=C1\C(COCCNc2n[s+]([O-])nc2N)=NC(C)=C(C(=O)OC)C1c1cccc(Cl)c1Cl (stereo unspecified)
- pIC25 (Cavia porcellus): 7
